NF-kB expr up – raises NF-kB expression in human neuronal cells | NF-kB reporter expression; active compounds read high | fold change at 12.5 µM | 190,000 tested, 1.6% active; in the data active = fold change above about 3.3
STAT3 act – increases IL-6 driven STAT3 reporter signal | U3A cells, IL-6 STAT3-luciferase reporter, luminescence; 100% = signal with IL-6 EC80 alone | activation (% of control), % at 5.6 µM | 190,000 tested, 0.91% active;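 active = activation above the screen-wide mean of compound activation plus 3 SD, cut at about 130% in these data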
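Material: human STAT1-deficient U3A cells with stable STAT3-luciferase reporter / Probe or stimulus: IL-6 stimulus at 33 ng/mL final / Schedule: 1 h compound pre-exposure, 6 h IL-6 stimulation, 37 °C / Technique: luminescence / Read-out basis: percent of IL-6-only median luminescence / Control set: IL-6-only high control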
STAT1 blocker – reduces IFN-gamma driven STAT1 reporter signal | inhibition, % at 5.5 µM | NIH 3T3 STAT1-luciferase reporter, luminescence | AID 920 | 200,000 tested, 0.35% active;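 active = inhibition above a set limit, the mean inhibition across all tested compounds plus 3 SD, cut at about 34% in these data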
STAT1 activator – increases IFN-gamma driven STAT1 reporter signal; NIH 3T3 STAT1-luciferase reporter, luminescence; 100% = IFN-gamma alone, no compound; activation (% of control), % at 5.5 µM; 200,000 tested, 2.6% active; AID 932;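 active = activation above the screen-wide mean activation plus 3 SD, cut at about 130% in these data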
APP 5'UTR act – activates APP 5'UTR luciferase reporter. SH-SY5Y APP 5'UTR luciferase reporter, luminescence; zero percent = DMSO vehicle wells. activation, % at 2 µM. 190,000 tested, 1% active;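 active = activation above a set limit, based on mean plus 3 SD of controls, cut at about 140% in these data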
STAT3 inh – inhibitors of IL-6 induced STAT3 signaling. U3A cells, IL-6 STAT3-luciferase reporter, luminescence; host cell line lacks STAT1. inhibition, % at 5.5 µM. 190,000 tested, 0.89% active. AID 862;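 active = inhibition above the mean inhibition across all screened compounds plus 3 SD, cut at about 44% in these data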
Large screens that a line does not name were inactive. Most compounds without a hit are left out; they make up all but 4.9% or so of the library.

CC(=O)c1sc(Nc2cccc(C)c2)nc1C	none
CC1CCC/C(=N\Nc2ccc(Cl)c(C(=O)O)c2)C1 (configuration not stated)	APP 5'UTR act 216.8
Cn1c(SCc2ccccc2)nnc1-c1cccs1	none
O=C(Nc1ccc(F)cc1)NC1CCN(Cc2ccccc2)CC1	none
CCS(=O)(=O)Nc1ccc(-c2nc3cccnc3s2)cc1	APP 5'UTR act 197.3 (no result: STAT3 act, STAT3 inh)
COC(=O)C1=C(NC(=O)c2ccc(C)c(C)c2)CCS1	STAT3 act 133.8
CC(=O)c1cccc(NC(=O)c2cc3nc(C)cc(C)n3n2)c1	STAT1 activator 144.6
Cc1c(CN(C)C)c2c(n1C)C(=O)c1ccc(Br)cc1-2	NF-kB expr up 3.3
O=C(C1CCCCN1S(=O)(=O)c1ccccc1[N+](=O)[O-])N1CCCCC1 (configuration not stated)	none
N#Cc1c(-c2ccccc2)c(-c2ccccc2)nn(CC(=O)NNC(=O)Nc2ccc(Cl)c(Cl)c2)c1=O	none
Cn1cc(/C=N\NC(=O)c2cccs2)c2ccccc21	STAT1 activator 128.8
Cc1ccc(C(=O)/C=C/NCc2ccc(F)cc2)cc1	none
N/C(=N\OC(=O)c1ccc2ccccc2c1)c1ccccn1	NF-kB expr up 4.3, STAT1 blocker 71, APP 5'UTR act 158, STAT3 inh 76
c1ccc(SCc2nc(-c3cccnc3)no2)cc1	STAT1 activator 132.6
COc1ccc2c(c1)O/C(=C\c1sccc1C)C2=O	none
COc1ccc2c(c1OC)C(=O)N1N=C(c3ccc(Cl)cc3)CC21 (configuration not stated)	none
COC(=O)CSc1nnc(CNC(=O)Cc2ccccc2)n1-c1ccccc1OC	none
O=C(N/N=C/c1ccc2c(c1)OCO2)c1ccc(Br)o1	NF-kB expr up 3.5, STAT1 activator 142
O=C(CCCOc1ccccc1)Nc1nc2ccccc2[nH]1	STAT1 activator 129.9
CC(=O)Oc1c(S(=O)(=O)c2ccccc2)c(C)nn1C(C)(C)C	none
COc1ccc(C(=O)NCCSc2ccccn2)cc1	NF-kB expr up 3.92, STAT1 activator 152.9, APP 5'UTR act 242.2
COc1cc(/C=N/NC(=O)Cn2ccc(C(F)(F)F)n2)cc(OC)c1OC	none
Cc1cc(C)nc(SCC(=O)Nc2ccnc3ccccc23)n1	STAT1 blocker 36.3, STAT3 inh 86.1
Fc1ccc(F)c(C2=NNC(=Nc3ccccc3F)SC2)c1	NF-kB expr up 5.1, STAT1 activator 143
O=C(COC(=O)c1cccs1)NCC1CCCCC1	none
COCCNc1nc2sc3c(c2c(=O)n1Cc1ccco1)CCCCC3	STAT1 activator 129
Nn1cnnc1SCC(=O)Nc1ccc(C2CCCCC2)cc1	none
Cc1nn(-c2ccccc2)c(Cl)c1/C=N/NC(=O)CNc1n[nH]c(=O)[nH]c1=O	none
N/C(=N\OC(=O)c1ccc(Cl)cc1Cl)c1ccccn1	STAT1 blocker 88.6, STAT3 inh 86.4
COc1ccc2c(c1OC)C(=O)N(c1cccc(C(F)(F)F)c1)C2	NF-kB expr up 7.4, STAT1 activator 149
Cc1ccc(NC(=O)c2ccccc2O)cc1	NF-kB expr up 6.02
COCCN1C(=O)CS/C1=C(/C#N)C(=O)NCc1ccco1	none
CN(C)c1ccc(CNc2nc(-c3ccccc3)nn2S(C)(=O)=O)cc1	none
Cc1cccc(OCCn2c(=O)n(C)c3ccccc32)c1	NF-kB expr up 3.64, STAT1 activator 142.7
Nc1ccccc1NC(=O)c1ccccc1	NF-kB expr up 3.93
O=C(Nc1ccccc1)N1CCOCC1	none
OCC1CCCCN1C(=S)Nc1cccc(Cl)c1 (configuration not stated)	STAT1 activator 130.3
N#Cc1c(-c2ccccc2)ccnc1N1CCOCC1	none
CCCCn1nnnc1SCC(=O)c1ccc(C)c(C)c1	none
COc1ccc2oc(=O)c(C(=O)OCC(=O)c3ccc([N+](=O)[O-])cc3)cc2c1	none
Clc1c(CSc2nc3ccccc3o2)nc2sccn12	NF-kB expr up 8.11, APP 5'UTR act 136.2
CCOc1ccc(/C=C/C2=NNC(=O)CC2)cc1	STAT1 activator 128.7
COc1ccccc1NC(=O)c1cc2ccccc2o1	STAT3 act 165, STAT1 activator 154
Cc1c(N/C(=N/S(=O)(=O)c2ccc(F)cc2)c2ccccc2)c(=O)n(-c2ccccc2)n1C	none
COc1cc(S(=O)(=O)NCc2cccnc2)c(OC)cc1Br	none
Cc1ccc(Oc2c(C=O)c3ccccc3n2C)cc1	STAT3 act 144.8
N#Cc1cc(C#N)c(N2CCN(c3ccccn3)CC2)nc1N	STAT1 activator 135.5
O=C1Nc2ccccc2/C1=C/C(=O)c1cccs1	STAT3 act 134.3
COc1ccc(OC)c(-c2csc(NC(=O)C3COc4ccccc4O3)n2)c1 (configuration not stated)	none
CC1(C)Cc2c(sc(NC(=O)c3ccc(Br)o3)c2C#N)CO1	STAT1 activator 132.8
Cc1cc(C)c2nc(SCC(=O)NCCC3=CCCCC3)cc(C)c2c1	none
Fc1ccc(-n2nnc(-c3cccnc3)n2)cc1	STAT1 activator 149.1 (no result: STAT3 act, STAT3 inh)
COc1cccc(Nc2n[nH]c(=S)s2)c1	none
CCOC(=O)c1nc(NCCc2ccccc2)sc1C	STAT1 activator 132
CCn1nnc(NC(=O)c2ccc(C(C)(C)C)cc2)n1	NF-kB expr up 3.66
CN1CCN(c2ccccc2NC(=O)c2ccc(Br)o2)CC1	none
CC1CC(C)(C)NC(=S)N1CCCC(=O)NCCc1ccc(Cl)cc1 (configuration not stated)	none
N/C(=N\OC(=O)c1cccc([N+](=O)[O-])c1)c1ccccn1	STAT1 activator 133
COc1cc(/C=C2/NC(=O)N(Cc3ccccc3F)C2=O)cc(OC)c1O	none
O=C1c2ccccc2-c2nc3ccccc3nc21	STAT1 activator 132.1
Cc1cccnc1NC(=O)Cn1nc([N+](=O)[O-])cc1C	none
Fc1cccc(-c2cc3nc4c(c(NCc5ccco5)n3n2)CCCC4)c1	NF-kB expr up 4.6, STAT1 activator 142.8, APP 5'UTR act 165.8
O=C(CSc1nc2cc(C(F)(F)F)ccc2n1Cc1ccccc1)NC1CCS(=O)(=O)C1 (configuration not stated)	none
COc1ccc(S(=O)(=O)NC(C)C)cc1C(=O)N1CCOCC1	none
O=C(NCCOc1ccccc1)c1cc2ccccc2o1	NF-kB expr up 4.4
Cc1nc(COC(=O)c2ccc(CO)cc2)cs1	none
O=[N+]([O-])c1ccccc1S(=O)(=O)n1nnc2ccccc21	none
COc1ccc(-c2cn3cc(C)ccc3n2)cc1F	STAT1 blocker 63, APP 5'UTR act 147, STAT3 inh 87
CCOc1ccc(NC(=O)CCC(=O)NNC(=O)c2ccco2)cc1	none
CC(=O)c1cccc(NC(=S)NC(=O)c2cccc(Cl)c2)c1	STAT1 activator 139.5
